Test results from publication PMC12198371 (Nature Communications, 2025).
Positions of bridges follow the written chain, without caps; N, C: chain ends. Residues, ends and D or L forms follow the SMILES beside them. No end group written: not given here.

Experiments:
[1] = biological target: carbonic anhydrase (PT4) (Bos taurus, UniProt P00921); experiment: Yeast surface display titration; type: binding, bovine; conditions: ratio of KDapp values
[2] = biological target: α-chymotrypsin (PT5) (Bos taurus, UniProt P00766); experiment: Yeast surface display titration; type: binding, bovine
[3] = biological target: bovine α-chymotrypsin (PT5) (Bos taurus, UniProt P00766); experiment: Residual enzyme activity, chromogenic substrate; type: biochemical
[4] = biological target: T1, aldolase (PT1) (Oryctolagus cuniculus, UniProt P00883); experiment: Yeast surface display titration; type: binding, rabbit
T1 sequence (P00883 1-364): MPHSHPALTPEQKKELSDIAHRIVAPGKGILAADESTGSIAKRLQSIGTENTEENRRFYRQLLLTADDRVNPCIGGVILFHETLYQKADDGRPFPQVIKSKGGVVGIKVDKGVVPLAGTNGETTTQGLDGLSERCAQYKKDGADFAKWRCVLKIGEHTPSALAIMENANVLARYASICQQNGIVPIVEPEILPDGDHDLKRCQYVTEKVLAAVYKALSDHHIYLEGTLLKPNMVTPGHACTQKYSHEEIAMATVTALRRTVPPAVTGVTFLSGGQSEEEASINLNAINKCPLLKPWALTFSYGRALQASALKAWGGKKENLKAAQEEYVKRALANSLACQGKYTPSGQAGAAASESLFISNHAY

[5] = biological target: T1, aldolase (PT1); experiment: Surface plasmon resonance; type: binding, rabbit; conditions: PT1 (tetrameric), 600 pM vs 326 nM
Procedure, shortened: (§1)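 Targets were amine-coupled with EDC/NHS, then ethanolamine pH 8.5. PT1 was coupled at 200 µg/mL and PT5 at 30 µg/mL, both in 10 mM NaAc pH 5.2. PT3 was coupled at 10 µg/mL in 10 mM NaAc pH 4.5. Two-fold dilutions of chemically synthesised peptide were run in PBS pH 7.4 with 0.005% Tween-20 and 2% DMSO, at 25 °C and 30 µL/min. KD, kon and koff were recorded.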

[6] = biological target: carbapenemase GES-5 (PT3) (Klebsiella pneumoniae, UniProt Q09HD0); experiment: Surface plasmon resonance; type: binding; conditions: soluble chemically synthesised isomers of MP3.2
Procedure, shortened: as §1

[7] = biological target: streptavidin (PT2) (Streptomyces avidinii, UniProt P22629); experiment: Yeast surface display titration; type: binding
[8] = test system: strep-tactin (PH2.1); experiment: Yeast surface display titration, specificity; type: binding; conditions: from KDapp values
[9] = biological target: α-chymotrypsin; conditions: natural inhibitor, Fig. 9d; cited from earlier work

Sequence of streptavidin (PT2) (P22629 37-163 limits assumed): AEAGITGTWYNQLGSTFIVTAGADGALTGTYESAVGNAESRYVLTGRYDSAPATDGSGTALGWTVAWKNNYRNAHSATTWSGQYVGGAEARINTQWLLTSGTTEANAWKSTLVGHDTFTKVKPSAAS
Sequence of carbonic anhydrase (PT4) (P00921 whole entry): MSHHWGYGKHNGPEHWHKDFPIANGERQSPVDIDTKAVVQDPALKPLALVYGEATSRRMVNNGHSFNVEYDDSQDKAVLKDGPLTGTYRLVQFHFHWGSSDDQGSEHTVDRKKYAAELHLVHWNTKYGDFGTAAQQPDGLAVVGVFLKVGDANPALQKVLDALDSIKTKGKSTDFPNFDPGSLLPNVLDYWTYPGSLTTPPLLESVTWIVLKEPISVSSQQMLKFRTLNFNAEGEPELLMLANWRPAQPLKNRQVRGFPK
Sequence of carbapenemase GES-5 (PT3) (Q09HD0 19-287): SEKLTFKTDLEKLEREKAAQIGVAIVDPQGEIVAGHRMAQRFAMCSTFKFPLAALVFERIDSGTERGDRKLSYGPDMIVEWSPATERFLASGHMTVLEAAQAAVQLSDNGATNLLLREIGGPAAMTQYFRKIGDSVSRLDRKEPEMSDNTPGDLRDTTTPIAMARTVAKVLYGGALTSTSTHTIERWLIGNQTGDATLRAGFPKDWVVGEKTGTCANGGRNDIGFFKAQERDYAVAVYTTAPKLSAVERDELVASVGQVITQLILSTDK

ACLVGPYYMLDCSG (disulfide 2-12 (inferred)) [MP4.1]
higher binding affinity for PT4 than MP4.4 [1]: 16 fold
tighter binding to PT4 than MP4.2 [1]: 4 fold
tighter binding to PT4 than MP4.3 [1]: 9 fold

CC[C@H](C)[C@@H]1NC(=O)[C@H](Cc2c[nH]c3ccccc23)NC(=O)[C@H]([C@@H](C)O)NC(=O)[C@H](Cc2c[nH]c3ccccc23)NC(=O)[C@H](CC(=O)O)NC(=O)[C@H](CCCNC(=N)N)NC(=O)[C@@H](NC(=O)[C@H](C)N)CSSC[C@@H](C(=O)N[C@@H](CO)C(=O)NCC(N)=O)NC(=O)[C@H](CCC(N)=O)NC1=O [MP5.1] (H-ACRDWTWIQCSG-NH2; disulfide 2-10)
higher binding affinity to PT5 than MP5.2 ([2]; ratio of KDapp values): 2 fold
tighter binding to PT5 than MP5.5 ([2]; ratio of KDapp values): 5 fold

CC[C@H](C)[C@H](NC(=O)[C@@H](NC(=O)CNC(=O)[C@H](CCCNC(=N)N)NC(=O)[C@H](CC(C)C)NC(=O)[C@@H]1CSSC[C@H](NC(=O)[C@H](C)N)C(=O)N[C@@H](C)C(=O)N[C@@H](Cc2c[nH]c3ccccc23)C(=O)N1)[C@@H](C)O)C(=O)N[C@H]1CSSC[C@@H](C(=O)N[C@@H](CO)C(=O)NCC(N)=O)NC1=O [MP5.4.2] (H-ACAWCLRGTICCSG-NH2; disulfide 2-5, 11-12)
Ki [3]: 11.3 nM

CC(C)C[C@@H]1NC(=O)[C@H](C(C)C)NC(=O)[C@H](CCC(=O)O)NC(=O)[C@@H](NC(=O)[C@H](C)N)CSSC[C@@H](C(=O)N[C@@H](CO)C(=O)NCC(N)=O)NC(=O)CNC(=O)[C@H]([C@@H](C)O)NC(=O)[C@H](Cc2c[nH]c3ccccc23)NC(=O)[C@H](CC(=O)O)NC(=O)[C@H](Cc2ccc(O)cc2)NC(=O)[C@H](CO)NC1=O [MP1.1] (H-ACEVLSYDWTGCSG-NH2; disulfide 2-12)
Kd [4]: 0.6 nM
discrepancy between KD by yeast surface titration and by SPR [5]: ~ 500 fold

MP3.2.1: chemically synthesised ‘two rings’ isomer of MP3.2 (ACRYICLSFRHCGWFCSG-NH2; disulfide 2-12, 6-16; N-terminus assumed; SMILES CC[C@H](C)[C@@H]1NC(=O)[C@H](Cc2ccc(O)cc2)NC(=O)[C@H](CCCNC(=N)N)NC(=O)[C@@H](NC(=O)[C@H](C)N)CSSC[C@@H]2NC(=O)[C@H](Cc3c[nH]cn3)NC(=O)[C@H](CCCNC(=N)N)NC(=O)[C@H](Cc3ccccc3)NC(=O)[C@H](CO)NC(=O)[C@H](CC(C)C)NC(=O)[C@H](CSSC[C@@H](C(=O)N[C@@H](CO)C(=O)NCC(N)=O)NC(=O)[C@H](Cc3ccccc3)NC(=O)[C@H](Cc3c[nH]c4ccccc34)NC(=O)CNC2=O)NC1=O)
interaction with immobilised PT3 (SPR), in words [6]: no or very weak interactions

ACAWCLRGTICCSG (also: bicyclic or more (positions not given here)) [MP5.4]
tighter binding to PT5 than MP5.5 ([2]; ratio of KDapp values): 46 fold
Kd ([2]; read-out: KDapp, yeast-displayed peptide vs soluble PT5, text value): 0.2 nM

ACHYHPQFYMRCSG (disulfide 2-12 (inferred)) [MP2.6]
tighter binding to PT2 than MP2.4 ([7]; ratio of KDapp values): 6 fold
Kd ([7]; read-out: KDapp, yeast-displayed peptide vs soluble PT2, text value): 0.2 to 0.3 nM

ACCYRIYCPCSG (also: bicyclic or more (positions not given here)) [MP5.3]
tighter binding to PT5 than MP5.5 ([2]; ratio of KDapp values): 3 fold

ACIMVHYDRVECSG (disulfide 2-12 (inferred)) [MP2.3]
tighter binding to PH2.1 than to PT2 [8]: ~2 fold

MP3.2.2: chemically synthesised ‘two rings’ isomer of MP3.2 (ACRYICLSFRHCGWFCSG-NH2; disulfide 12-16, 2-6; N-terminus assumed; SMILES CC[C@H](C)[C@@H]1NC(=O)[C@H](Cc2ccc(O)cc2)NC(=O)[C@H](CCCNC(=N)N)NC(=O)[C@@H](NC(=O)[C@H](C)N)CSSC[C@@H](C(=O)N[C@@H](CC(C)C)C(=O)N[C@@H](CO)C(=O)N[C@@H](Cc2ccccc2)C(=O)N[C@@H](CCCNC(=N)N)C(=O)N[C@@H](Cc2c[nH]cn2)C(=O)N[C@H]2CSSC[C@@H](C(=O)N[C@@H](CO)C(=O)NCC(N)=O)NC(=O)[C@H](Cc3ccccc3)NC(=O)[C@H](Cc3c[nH]c4ccccc34)NC(=O)CNC2=O)NC1=O)
interaction with immobilised PT3 (SPR), in words [6]: no or very weak interactions

H-TVLRGCWTFSFPPKPCI-NH2 [HECI, reference compound]
Ki [9]: 3900 nM

ACSMCHPQGDFCYWACSG (also: bicyclic or more (positions not given here)) [MP2.1]
tighter binding to PH2.1 than to PT2 [8]: ~ 10 fold

CC[C@H](C)[C@@H]1NC(=O)[C@H]([C@@H](C)O)NC(=O)CNC(=O)[C@H](CCCNC(=N)N)NC(=O)[C@H](CC(C)C)NC(=O)[C@@H]2CSSC[C@@H](C(=O)N[C@@H](CO)C(=O)NCC(N)=O)NC(=O)[C@H](CSSC[C@H](NC(=O)[C@H](C)N)C(=O)N[C@@H](C)C(=O)N[C@@H](Cc3c[nH]c4ccccc34)C(=O)N2)NC1=O [MP5.4.1] (H-ACAWCLRGTICCSG-NH2; disulfide 2-11, 5-12)
Ki [3]: 50.8 nM

CC[C@H](C)[C@@H]1NC(=O)[C@H](C(C)C)NC(=O)[C@H](Cc2ccc(O)cc2)NC(=O)[C@H](Cc2ccccc2)NC(=O)[C@H](CCC(N)=O)NC(=O)[C@@H]2CCCN2C(=O)[C@H](Cc2c[nH]cn2)NC(=O)[C@H](Cc2ccc(O)cc2)NC(=O)[C@H](Cc2c[nH]cn2)NC(=O)[C@@H](NC(=O)[C@H](C)N)CSSC[C@@H](C(=O)N[C@@H](CO)C(=O)NCC(N)=O)NC1=O [MP2.2] (H-ACHYHPQFYVICSG-NH2; disulfide 2-12)
tighter binding to PT2 than MP2.5 ([7]; ratio of KDapp values): 3 fold
